Experimental data taken from ChEMBL document CHEMBL1128366, “Hypoxia-selective agents derived from quinoxaline 1,4-di-N-oxides” (J Med Chem, 1995).

Legend:
V79 = assay: The compound was tested for potency by measuring the concentration (umolar) that gives 1% clonogenic cell survival in hypoxia; assay type: functional, Cricetulus griseus
Method in brief: (§1)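 V-79 Chinese hamster lung fibroblasts in stirred suspension (2 × 10⁴ cells/mL, EMEM + 10% FBS, 10 mM HEPES), gassed for air or hypoxia; drug in DMSO added 30 min after gassing began, two flasks per dose, 2 h exposure. Cells cloned 7 days at 37 °C, crystal violet stain, colonies >64 cells counted; survival = PE treated/PE control. Dose-response curves from ≥3 experiments.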

[1] = Hypoxia cytotoxicity ratio (dose in air / hypoxia giving 99% of cell killing); method in brief: as §1

Row | Structure (SMILES) | Potency (V79) [µM] | Selectivity [1]
1 | N#Cc1c(N)[n+]([O-])c2cc(C(F)(F)F)ccc2[n+]1[O-] | 7 | 75
2 | N#Cc1c(N)[n+]([O-])c2cc(Cl)ccc2[n+]1[O-] | 9 | 150
3 | N#Cc1c(N)[n+]([O-])c2cc(F)c(F)cc2[n+]1[O-] | 1 | < 10
4 | N#Cc1c(N)[n+]([O-])c2cc(-c3ccc([N+](=O)[O-])cc3)ccc2[n+]1[O-] | 4 | 15
5 | N#Cc1c(N)[n+]([O-])c2ccccc2[n+]1[O-] | 30 | 80
6 | N#Cc1c(N)[n+]([O-])c2cc(Cl)c(F)cc2[n+]1[O-] | 2 | 10
7 | N#Cc1c(N)[n+]([O-])c2cc(F)ccc2[n+]1[O-] | 15 | 100
8 | COc1cc2c(cc1Cl)[n+]([O-])c(C#N)c(N)[n+]2[O-] | 10 | < 10
9 | N#Cc1ccc2c(c1)[n+]([O-])c(N)c(C#N)[n+]2[O-] | 11 | 50
10 | COc1ccc2c(c1)[n+]([O-])c(N)c(C#N)[n+]2[O-] | 30 | > 10
11 | N#Cc1c(N)[n+]([O-])c2cc(Cl)c(Cl)cc2[n+]1[O-] | 1 | 80
12 | Nc1n[n+]([O-])c2ccccc2[n+]1[O-] [TIRAPAZAMINE] | 30 | 75
